From ChEMBL document CHEMBL3351626, “Discovery, structure-activity relationship studies, and anti-nociceptive effects of 1-phenyl-3,6,6-trimethyl-1,5,6,7-tetrahydro-4H-indazol-4-one as novel opioid receptor agonists” (Bioorg Med Chem, 2014)
The source made the active and inactive calls. No cut-off for these calls is given here.

Assays:
[1] = molecular target: T1, Mu-type opioid receptor (Homo sapiens, UniProt P35372); format: functional, cell-based, CHO-K1
[2] = molecular target: Mu-type opioid receptor (Rattus norvegicus, UniProt P33535); assay: Displacement of [3H]-naloxone from rat mu opioid receptor expressed in HEK cells after 60 mins; format: cell-based, HEK293
[3] = molecular target: T1, Mu-type opioid receptor; assay: Agonist activity at human mu opioid receptor expressed in HEK293 cells assessed as inhibition of forskolin-induced cAMP production after 30 mins by HTRF assay; format: functional, cell-based
[4] = molecular target: Delta-type opioid receptor (Homo sapiens, UniProt P41143); assay: Agonist activity at human delta opioid receptor expressed in HEK293 cells assessed as inhibition of forskolin-induced cAMP production after 30 mins by HTRF assay; format: functional, cell-based
[5] = molecular target: Kappa-type opioid receptor (Homo sapiens, UniProt P41145); assay: Agonist activity at human kappa opioid receptor expressed in HEK293 cells assessed as inhibition of forskolin-induced cAMP production after 30 mins by HTRF assay; format: functional, cell-based
Outline: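 HEK293 cells stably expressing the mu, delta or kappa opioid receptor, plus parental cells, at 2000 cells/well in DMEM. Compound in HBSS added with 1 µM forskolin and 100 µM IBMX for 30 min at room temperature. d2-cAMP and anti-cAMP antibody in lysis buffer then added. Read 2 h later: excitation 330 nm, emission 620 and 665 nm.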

[6] = test system: Mus musculus; assay: Analgesic activity in iv dosed wild type B6 mouse assessed as basal tail-flick withdrawal latency; format: functional
Outline: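 Tail-flick instrument nociception test in wild-type B6 mice. Basal latency measured first, then compound given iv (20, 18.4 or 25 mg/kg depending on compound). Latency read at 10, 20, 30, 40, 50 and 60 min after dosing, reported as test latency minus basal latency. AUC of the time-response curve calculated; ED50 by up-and-down method. n=6 per group.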

[7] = test system: Mus musculus; assay: Analgesic activity in wild type B6 mouse assessed as basal tail-flick withdrawal latency at 20 mg/kg, iv injected with 10 mg/kg, sc naloxone 5 mins before compound dosing; format: functional, organism-based
Outline: (§1)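 Wild-type B6 mice, n=6 per group. Basal tail-flick latency measured first. […] Latency read at 10, 20, 30, 40, 50 and 60 min after dosing. Test minus basal latency plotted against time and AUC calculated.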

[8] = molecular target: T1, Mu-type opioid receptor; assay: Agonist activity at myc-tagged mu opioid receptor (unknown origin) expressed in AtT-20 cells assessed as induction of membrane potential hyperpolarization; format: cell-based, AtT20
Outline: (§2)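 Mouse pituitary AtT-20 cells (endogenous GIRK1/GIRK2) electroporated with myc-MOR plasmid or vehicle and seeded. After 24 h, serum-starved 3 h, then loaded with blue membrane potential dye for 0.5 h at 25 °C. Vehicle or compound added and potassium conductance read as fluorescence over about 175 s.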

[9] = molecular target: T1, Mu-type opioid receptor; assay: Agonist activity at myc-tagged mu opioid receptor (unknown origin) expressed in AtT-20 cells assessed as induction of membrane potential hyperpolarization in presence of 1 uM naloxone; format: cell-based; details: AtT20
Outline: as §2

[10] = test system: Mus musculus; assay: Analgesic activity in wild type B6 mouse assessed as basal tail-flick withdrawal latency at 25 mg/kg, iv injected with 10 mg/kg, sc naloxone 5 mins before compound dosing; format: functional, organism-based
Outline: as §1

[11] = test system: Mus musculus; assay: Analgesic activity in wild type B6 mouse assessed as basal tail-flick withdrawal latency at 18.4 mg/kg, iv injected with 10 mg/kg, sc naloxone 5 mins before compound dosing; format: functional, organism-based
Outline: as §1

Chain of Kappa-type opioid receptor (P41145 whole entry): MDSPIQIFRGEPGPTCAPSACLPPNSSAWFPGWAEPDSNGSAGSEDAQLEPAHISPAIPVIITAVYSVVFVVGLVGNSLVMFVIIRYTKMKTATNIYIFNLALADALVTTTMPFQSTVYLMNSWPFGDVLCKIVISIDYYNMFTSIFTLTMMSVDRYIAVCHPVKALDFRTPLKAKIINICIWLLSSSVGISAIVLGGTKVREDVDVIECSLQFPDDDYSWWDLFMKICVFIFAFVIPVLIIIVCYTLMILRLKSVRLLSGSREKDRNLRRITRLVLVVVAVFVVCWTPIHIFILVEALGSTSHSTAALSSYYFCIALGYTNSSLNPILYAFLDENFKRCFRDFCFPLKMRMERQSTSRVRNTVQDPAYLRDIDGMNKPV
Chain of Delta-type opioid receptor (P41143 whole entry): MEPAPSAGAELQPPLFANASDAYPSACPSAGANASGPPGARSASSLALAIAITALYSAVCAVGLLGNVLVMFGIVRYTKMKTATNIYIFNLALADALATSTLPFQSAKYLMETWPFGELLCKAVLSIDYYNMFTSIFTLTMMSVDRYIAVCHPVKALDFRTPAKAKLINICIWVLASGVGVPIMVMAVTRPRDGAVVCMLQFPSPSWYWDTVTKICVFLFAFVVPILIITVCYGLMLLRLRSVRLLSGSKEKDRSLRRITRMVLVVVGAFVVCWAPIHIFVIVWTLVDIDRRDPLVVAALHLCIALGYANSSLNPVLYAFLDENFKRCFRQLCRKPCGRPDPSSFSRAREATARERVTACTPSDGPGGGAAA
T1 sequence (P35372 whole entry): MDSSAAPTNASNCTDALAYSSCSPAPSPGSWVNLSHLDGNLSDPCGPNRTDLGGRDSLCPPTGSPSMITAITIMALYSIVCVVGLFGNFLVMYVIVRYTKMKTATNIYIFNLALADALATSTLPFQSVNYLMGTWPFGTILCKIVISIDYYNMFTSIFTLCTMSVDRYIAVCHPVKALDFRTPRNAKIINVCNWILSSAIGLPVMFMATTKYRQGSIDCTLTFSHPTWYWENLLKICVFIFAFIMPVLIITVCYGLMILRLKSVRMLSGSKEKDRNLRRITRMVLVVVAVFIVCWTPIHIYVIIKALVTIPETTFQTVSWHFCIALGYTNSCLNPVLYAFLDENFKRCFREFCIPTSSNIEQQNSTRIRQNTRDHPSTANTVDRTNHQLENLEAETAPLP
Chain of Mu-type opioid receptor (Rattus norvegicus, UniProt P33535) (P33535 whole entry): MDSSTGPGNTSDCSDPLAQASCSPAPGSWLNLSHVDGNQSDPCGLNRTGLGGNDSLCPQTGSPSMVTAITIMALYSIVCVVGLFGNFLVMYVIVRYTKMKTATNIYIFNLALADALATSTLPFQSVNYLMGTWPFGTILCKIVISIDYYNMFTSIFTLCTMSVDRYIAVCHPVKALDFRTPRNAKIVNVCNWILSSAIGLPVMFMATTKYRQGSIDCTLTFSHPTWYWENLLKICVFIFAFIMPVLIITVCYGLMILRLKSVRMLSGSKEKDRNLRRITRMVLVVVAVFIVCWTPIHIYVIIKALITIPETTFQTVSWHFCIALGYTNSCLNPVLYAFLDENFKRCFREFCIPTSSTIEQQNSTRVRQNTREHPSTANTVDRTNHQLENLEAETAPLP

`CC1(C)CC(=O)c2c(C(F)(F)F)nn(-c3ccc(Cl)cc3Cl)c2C1` showed an EC50 [1] of 1540 nM.

In the case of `Cc1nn(-c2ccccc2Br)c2c1C(=O)CC(C)(C)C2`, the EC50 [1] is reported as 1120 nM.

For `Cc1nn(-c2ccc(Br)cc2Br)c2c1C(O)CC(C)(C)C2` (stereo not given), the EC50 [1] was 100 nM, the Ki [2] was > 100000 nM and the IC50 [3] was 3380 nM. The IC50 [4] was > 100000 nM and the IC50 [5] was 1100 nM.

In the case of `Cc1nn(-c2ccc(Cl)cc2)c2c1C(=O)CC(C)(C)C2`, the EC50 [1] is reported as 13600 nM.

With `CCOC(=O)c1ccccc1-n1nc(C)c2c1CC(C)(C)CC2=O` the EC50 [1] was 30200 nM.

In the case of `Cc1nn(-c2ccc(F)cc2F)c2c1C(=O)CC(C)(C)C2`, the EC50 [1] is reported as 10300 nM.

Compound `Cc1nn(-c2ccc(Br)cc2Br)c2c1C(=O)CC(C)(C)C2` has an EC50 [1] of 41 nM, a Ki [2] of 470 nM and an IC50 [3] of 730 nM. It also gave an IC50 [4] of 1690 nM, an IC50 [5] of 410 nM and an ED50 [6] of 8.4 mg/kg. The Activity [7] was “inactive”, the EC50 [8] was 5490 nM and the Activity [9] was “inactive”.

Compound `Cc1ccc(-n2nc(C)c3c2CC(C)(C)CC3=O)c(C)c1` has an EC50 [1] of 370 nM and a Ki [2] of 3930 nM.

Compound `Cc1nn(-c2cc(Cl)ccc2Cl)c2c1C(=O)CC(C)(C)C2` has an EC50 [1] of 2890 nM.

`Cc1nn(-c2ccc(Cl)cc2Cl)c2c1C(=O)CCC2` was tested, and the EC50 [1] was 13600 nM.

`Cc1n[nH]c2c1C(=O)CC(C)(C)C2` was tested, and the EC50 [1] was > 100000 nM.

`COc1ccc(-n2nc(C)c3c2CC(C)(C)CC3=O)cc1` gave an EC50 [1] of 18400 nM.

For `CC1(C)CC(=O)c2c(C3CC3)nn(-c3ccc(Cl)cc3Cl)c2C1`, the EC50 [1] was 370 nM and the Ki [2] was 1300 nM.

In the case of `Cc1cc(Cl)ccc1-n1nc(C)c2c1CC(C)(C)CC2=O`, the EC50 [1] is reported as 370 nM and the Ki [2] is reported as > 100000 nM.

In the case of `Cc1nn(-c2ccccc2Cl)c2c1C(=O)CC(C)(C)C2`, the EC50 [1] is reported as 2280 nM.

Compound `Cc1ccc(-n2nc(C)c3c2CC(C)(C)CC3=O)c(Br)c1` has an EC50 [1] of 41 nM, a Ki [2] of 740 nM and an IC50 [3] of 6000 nM. The IC50 [4] was > 100000 nM, the IC50 [5] was 370 nM and the ED50 [6] was 26.6 mg/kg. For the same compound, the Activity [10] was “inactive”, the EC50 [8] was 200 nM and the Activity [9] was “inactive”.

`Cc1nn(-c2ccc(Cl)cc2Cl)c2c1C(=O)CC(C)(C)C2` was tested, and the EC50 [1] was 150 nM, the IC50 [3] was 7890 nM and the IC50 [4] was 10000 nM. It also gave an IC50 [5] of 2650 nM.

For `CCc1ccccc1-n1nc(C)c2c1CC(C)(C)CC2=O`, the EC50 [1] was 19000 nM.

In the case of `Cc1nn(-c2ccc(Br)cc2)c2c1C(=O)CC(C)(C)C2`, the EC50 [1] is reported as 9910 nM.

Work on `Cc1cccc(-n2nc(C)c3c2CC(C)(C)CC3=O)c1C` yielded an EC50 [1] of 8900 nM.

`Cc1ccccc1-n1nc(C)c2c1CC(C)(C)CC2=O` showed an EC50 [1] of 4720 nM.

In the case of `COC(=O)c1ccc(-n2nc(C)c3c2CC(C)(C)CC3=O)cc1`, the EC50 [1] is reported as 10000 nM.

In the case of `Cc1ccc(C)c(-n2nc(C)c3c2CC(C)(C)CC3=O)c1`, the EC50 [1] is reported as 10000 nM.

Compound `Cc1nn(-c2ccc(Cl)cc2Br)c2c1C(=O)CC(C)(C)C2` has an EC50 [1] of 41 nM, a Ki [2] of 610 nM and an IC50 [3] of 3300 nM. The IC50 [4] was 3380 nM, the IC50 [5] was 570 nM and the ED50 [6] was 10.9 mg/kg. The Activity [11] was “inactive”, the EC50 [8] was 100 nM and the Activity [9] was “inactive”.

For `Cc1nn(-c2cccc(Cl)c2)c2c1C(=O)CC(C)(C)C2`, the EC50 [1] was > 100000 nM.

For `Cc1nn(-c2ccccc2)c2c1C(=O)CC(C)(C)C2`, the EC50 [1] was > 100000 nM.
